TRPC4 agonist: opens the mouse TRPC4 cation channel. HEK293 TRPC4beta/mu-opioid, Fluo4 calcium fluorescence; hits give high values. AID 2237. 0.49% of 310,000 active. B-score at 10 µM. Q9QUQ5;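 active = B-score above 5 SD of library B-scores, and initial fluorescence ratio not above library mean plus 5 SD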;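 also: positive B-score marks a calcium rise read as TRPC4 activation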
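Assay system – TRPC4beta and mu-opioid receptor HEK293 stable cells · Measured by – Fluo4 fluorescence, kinetic · Schedule – dye loading 45 min room temperature, 110 s kinetic read · Read-out – B-scored integrated calcium fluorescence ratio · Controls – buffer and maximal DAMGO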
TRPC6 act: activates the mouse TRPC6 cation channel; Q61143; HEK293-TRPC6 membrane potential dye fluorescence; hits give high values; B-score at 10 µM; 0.13% of 310,000 active;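 active = B-score of the integrated fluorescence ratio above library mean plus 3 SD, and starting fluorescence ratio within library mean plus 5 SD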;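 also: higher score means more depolarization so channel activation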
TRPC6 inhibitor: inhibitors of mouse TRPC6 channel; Q61143; HEK293-TRPC6, membrane potential dye, ACh-evoked depolarization; hits give low values; B-score at 10 µM; 1.1% of 310,000 active; AID 2553;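 active = B-score under library mean minus 3 SD, initial fluorescence not abnormally high, positive integrated signal ratio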;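 also: B-score derived from integrated fluorescence ratio over the kinetic read; more negative B-score means stronger inhibition of depolarization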
TRPC4 block: blocks the mouse TRPC4 cation channel | Q9QUQ5 | HEK293 TRPC4beta/mu-opioid, DAMGO-evoked Fluo4 calcium flux; hits give low values | B-score at 10 µM | 0.39% of 300,000 active | AID 2247;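 active = B-score over 3 SD under the library average, no early fluorescence shift, positive overall ratio signal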
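Signal: kinetic Fluo4 fluorescence imaging of calcium influx. Material: stable TRPC4beta/mu-opioid receptor HEK293 cells. Probe or stimulus: DAMGO in two steps, submaximal then maximal.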
TRPC4 PAM: TRPC4 (mouse) allosteric potentiation. B-score at 10 µM. AID 2227. HEK293 TRPC4beta/mu-opioid, DAMGO EC20, Fluo-4 Ca2+ flux; hits give high values. 0.42% of 310,000 active. Q9QUQ5;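 active = B-score of calcium response area above 5 SD of library B-scores, with initial fluorescence ratio within 5 SD of library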
Hits are given with their value. Most compounds without a hit are left out; they make up all but 2.3% or so of the library.

`CC(C)n1c(SCC(=O)Nc2ccccc2)nc2c1c(=O)n(C)c(=O)n2C` gave TRPC4 agonist inactive, TRPC6 act inactive, TRPC6 inhibitor inactive, TRPC4 block inactive and TRPC4 PAM inactive.
For Cc1cccc(C(=O)NNC(=S)NC(=O)c2cccs2)c1 the results were TRPC4 agonist 212, TRPC6 act inactive, TRPC6 inhibitor inactive, TRPC4 block inactive and TRPC4 PAM inactive.
For CN(C)CCNC(=O)c1ccccc1 the results were TRPC4 agonist inactive, TRPC6 act inactive, TRPC6 inhibitor inactive, TRPC4 block inactive and TRPC4 PAM inactive.
For CCOC(=O)C1(CC2CCCCO2)CCN(S(=O)(=O)c2ccccc2)CC1 (stereo not given) the results were TRPC4 agonist inactive, TRPC6 act inactive, TRPC6 inhibitor inactive, TRPC4 block inactive and TRPC4 PAM inactive.
CNC[C@H](O)c1cccc(O)c1 was read as TRPC4 agonist 52, TRPC6 act inactive, TRPC6 inhibitor inactive, TRPC4 block inactive and TRPC4 PAM inactive.
Cc1cn2c(=O)c(C(=O)N3CCN(c4ccccc4)CC3)cnc2s1 was read as TRPC4 agonist inactive, TRPC6 act inactive, TRPC6 inhibitor inactive, TRPC4 block inactive and TRPC4 PAM inactive.
`CC1CCN(CC(=O)Nc2ccc(S(=O)(=O)N3C(C)CCCC3C)cc2)CC1` (stereo not given) gave TRPC4 agonist inactive, TRPC6 act inactive, TRPC6 inhibitor inactive, TRPC4 block inactive and TRPC4 PAM inactive.
Screening CCOC(=O)C1(CCOc2ccccc2)CCN(CCCn2cccn2)CC1 returned TRPC4 agonist inactive, TRPC6 act inactive, TRPC6 inhibitor inactive, TRPC4 block inactive and TRPC4 PAM inactive.
For Cc1cccc(CN2CCCC(C(=O)c3ccc4c5c(cccc35)CC4)C2)n1 (stereo not given) the results were TRPC4 agonist inactive, TRPC6 act inactive, TRPC6 inhibitor inactive, TRPC4 block inactive and TRPC4 PAM inactive.
Screening COc1ccc(-c2ccc(CNCc3ccccn3)o2)cc1Cl returned TRPC4 agonist inactive, TRPC6 act inactive, TRPC6 inhibitor inactive, TRPC4 block -8 and TRPC4 PAM inactive.
`CCn1c(SCC(=O)Nc2ccccc2)nc2ccccc2c1=O` gave TRPC4 agonist inactive, TRPC6 act inactive, TRPC6 inhibitor inactive, TRPC4 block -5 and TRPC4 PAM inactive.
CCOC(=O)C1(CC2CCCCO2)CCN(Cc2nccn2-c2cccc(C)c2)CC1 (stereo not given) was read as TRPC4 agonist inactive, TRPC6 act inactive, TRPC6 inhibitor inactive, TRPC4 block inactive and TRPC4 PAM inactive.
For N#Cc1ccc(-c2ccccc2)nc1SCCN1CCOCC1 the results were TRPC4 agonist inactive, TRPC6 act inactive, TRPC6 inhibitor inactive, TRPC4 block inactive and TRPC4 PAM 20.
`COc1cc(C2N(c3cccc(Cl)c3)C(=O)C3CCCN32)cc(OC)c1OC` (stereo not given) gave TRPC4 agonist inactive, TRPC6 act inactive, TRPC6 inhibitor inactive, TRPC4 block inactive and TRPC4 PAM 14.
For O=C(Nc1ccccc1N1CCCCC1)c1ccc(Cl)c([N+](=O)[O-])c1 the results were TRPC4 agonist inactive, TRPC6 act inactive, TRPC6 inhibitor inactive, TRPC4 block inactive and TRPC4 PAM inactive.
COc1ccc(OC)c(CC(NC(C)=O)C(=O)NC2CCN(c3nc(OC)nc(OC)n3)CC2)c1 (stereo not given) was read as TRPC4 agonist inactive, TRPC6 act inactive, TRPC6 inhibitor inactive, TRPC4 block inactive and TRPC4 PAM inactive.
`COc1ccc(C(O)P(=O)(OC(C)C)OC(C)C)c(OC)c1` (stereo not given) gave TRPC4 agonist inactive, TRPC6 act inactive, TRPC6 inhibitor inactive, TRPC4 block inactive and TRPC4 PAM inactive.
For COc1cc(/C=C(\C#N)c2nc3c(s2)CCCC3)ccc1O the results were TRPC4 agonist 91, TRPC6 act 93.2, TRPC6 inhibitor inactive, TRPC4 block inactive and TRPC4 PAM inactive.
`CN1/C(=C\C(=O)C[n+]2ccc3ccccc3c2)C(C)(C)c2ccccc21` gave TRPC4 agonist inactive, TRPC6 act inactive, TRPC6 inhibitor inactive, TRPC4 block -6 and TRPC4 PAM inactive.
For COc1ccc(S(=O)(=O)N(C)c2ccc(C(=O)NCC3CCCO3)cc2)cc1OC (stereo not given) the results were TRPC4 agonist inactive, TRPC6 act inactive, TRPC6 inhibitor inactive, TRPC4 block inactive and TRPC4 PAM inactive.
For O=C(O)CCC(=O)N1CCN(c2nc3ccccc3s2)CC1 the results were TRPC4 agonist inactive, TRPC6 act inactive, TRPC6 inhibitor inactive, TRPC4 block inactive and TRPC4 PAM 20.
Screening COc1ccc(C(CNC(=O)c2cccc(NS(=O)(=O)c3ccc(C)c(F)c3)c2)N(C)C)cc1 (stereo not given) returned TRPC4 agonist 81, TRPC6 act inactive, TRPC6 inhibitor inactive, TRPC4 block inactive and TRPC4 PAM inactive.
Screening COCc1ccc(CN2CCCC(C(=O)Nc3ccc(-c4cscn4)cc3)C2)o1 (stereo not given) returned TRPC4 agonist inactive, TRPC6 act inactive, TRPC6 inhibitor inactive, TRPC4 block inactive and TRPC4 PAM inactive.
`CCCC(=O)c1ccc(N2CCN(C(=O)c3ccccc3Br)CC2)c(F)c1` gave TRPC4 agonist inactive, TRPC6 act inactive, TRPC6 inhibitor inactive, TRPC4 block inactive and TRPC4 PAM 11.
Cc1ccc(OCC(=O)NCCCNC(=O)c2ccco2)cc1 was read as TRPC4 agonist inactive, TRPC6 act inactive, TRPC6 inhibitor inactive, TRPC4 block inactive and TRPC4 PAM inactive.
For Cc1ccccc1N1CC(O)(c2cccs2)[N+]2=C1CCCC2 (stereo not given) the results were TRPC4 agonist inactive, TRPC6 act inactive, TRPC6 inhibitor inactive, TRPC4 block -9 and TRPC4 PAM inactive.
Cc1nc2ccccc2n1Cc1ccccc1 was read as TRPC4 agonist inactive, TRPC6 act inactive, TRPC6 inhibitor inactive, TRPC4 block inactive and TRPC4 PAM inactive.
`Brc1ccccc1OCCNCc1ccccc1` gave TRPC4 agonist inactive, TRPC6 act inactive, TRPC6 inhibitor inactive, TRPC4 block inactive and TRPC4 PAM inactive.
`CC(=O)Nc1cccc(C(=O)OC(C(=O)c2ccc(C)cc2)c2ccccc2)c1` (stereo not given) gave TRPC4 agonist inactive, TRPC6 act inactive, TRPC6 inhibitor inactive, TRPC4 block inactive and TRPC4 PAM 17.
Cc1ccc2sc(N(CCCN(C)C)C(=O)c3nc4ccccc4s3)nc2c1C was read as TRPC4 agonist inactive, TRPC6 act inactive, TRPC6 inhibitor inactive, TRPC4 block inactive and TRPC4 PAM inactive.
For O=C(NCc1ccco1)C(=O)c1cn(CC(=O)N2CCCCC2)c2ccccc12 the results were TRPC4 agonist inactive, TRPC6 act inactive, TRPC6 inhibitor inactive, TRPC4 block inactive and TRPC4 PAM inactive.
